Compounds with a hit are over-represented: about 2.4% of the library has one in this group of screens.
CSN inh = CSN deneddylation inhibition; Purified CSN, SCF-Nedd8-OG deneddylation, fluorescence polarization; inhibition, % at 12.5 µM; 360,000 tested, 0.38% active; AID 651999;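 active means pattern-corrected inhibition above about 35%, with an unprinted fluorescence ratio check between 0.5 and 1.5, limit read from the data, passing the limit was not always enough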;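 further: 0% = enzyme with substrate and 100% = substrate without enzyme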
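Assay system: HEK293T-derived human Csn5 enzyme; quantity: 0.24 nM enzyme; medium: Tris/NaCl/DTT buffer, pH 7.5; also added: substrate SCFSkp2-Nedd8OG, 10 nM; doses: 12.5 µM compound; schedule: 90 min reaction at room temperature; signal: FP; read-out: % inhibition of substrate cleavage by Csn5; benchmarks: substrate-only high control, full reaction low control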
Neddylation inh = blocks human cullin neddylation. P61081+Q13564. TR-FRET cullin neddylation, biochemical. 360,000 tested, 0.58% active. inhibition, % at 25 µM; in the data active means inhibition above about 36%
Rpn11 block = inhibitors of human proteasome Rpn11; O00487; human 26S proteasome, Ub4-pepOG fluorescence polarization; 20S core pre-blocked with epoxomicin; inhibition, % at 20 µM; 360,000 tested, 0.59% active;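 active means inhibition at 20 µM, scaled to each plate's controls, above about 33%, limit read from the data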
Rin1 Abl inh = human Rin1-Abl interaction inhibition; 360,000 tested, 0.4% active; P00519+Q13671; inhibition, % at 7.35 µM; TR-FRET Rin1/Abl binding, biochemical; in the data active means inhibition above about 5%, passing the limit was not always enough
TPT1 inhibitor = inhibitors of Candida albicans tRNA 2'-phosphotransferase TPT1 | inhibition, % at 5 µM | 300,000 tested, 0.81% active | recombinant caTPT1, FP RNA substrate dephosphorylation | AID 1962;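 active means inhibition above the mean of all tested compounds plus 3 SD, set per screening campaign, cut at about 24% in these data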;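 further: plate controls were DMSO alone for no effect and ferristatin control at 100 nM for full effect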
HNF4A DNA FP = change in binding of human HNF4 alpha to DNA; activity change, % at 10 µM; HNF4a-FITC DNA binding, fluorescence polarization, 1 h; 360,000 tested, 0.3% active; AID 1224865; in the data active means activity change above about 30%, passing the limit was not always enough
Rin1-Abl confirm = confirmation of inhibitors of human Rin1-Abl interaction | TR-FRET Rin1-Abl binding, purified proteins | shares compounds with Rin1 Abl inh | inhibition, % at 7.35 µM | 1,300 tested, 49% active; in the data active means inhibition above about 6.5%
GFP quench-1 = quenches GFP fluorescence, counter-screen for Rin1-Abl inhibitors. inhibition, % at 6.75 µM. 1,300 tested, 8.5% active. inhibitors/quenchers counterscreen. shares compounds with Rin1 Abl inh. AID 602125; in the data active means inhibition above about 6.5%;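 further: ABL1-eGFP fusion protein alone without its partner RIN1-SBP; 0% = protein with vehicle and 100% = wells lacking protein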
GFP quench dose = quenches GFP in dose response, Rin1-Abl counter-screen; 230 tested, under 10 active; IC50, µM; shares compounds with Rin1 Abl inh; GFP fluorescence interference/quenching counterscreen;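 further: ABL1-eGFP fusion protein alone without its RIN1 binding partner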
GFP quench-2 = GFP quenching artifact for Rin1-Abl inhibitor hits; shares compounds with Rin1 Abl inh; GFP fluorescence quenching counterscreen, biochemical; IC50, µM; 25 tested, under 10 active; AID 602397
Active calls of the source: *; . = not tested or not shown. Unless noted, how the calls were made is not given here.

SMILES	CSN inh	Neddylation inh	Rpn11 block	Rin1 Abl inh	TPT1 inhibitor	HNF4A DNA FP	Rin1-Abl confirm	GFP quench-1	others
O=C(c1cc(COc2cccc3cccnc23)on1)N1CCC[C@H]1CO	3	25	-2	54*	.	2	50*	-1	GFP quench dose=>67;GFP quench-2=>68
O=C(/C=C/[C@H]1O[C@@H](n2ccc(=O)[nH]c2=O)[C@H](O)[C@@H]1O)NCCN1CCCCC1	4	3	-15	2	.	-3	.	.
CC(=O)c1cccc(-c2ccnc3c2CC(C(=O)NCc2ccc(N4CCN(C)CC4)cc2)O3)c1 (stereo not drawn)	1	7	1	25*	.	6	18*	-1	GFP quench dose=>68
CCOc1ccccc1NC(=O)c1cc2ccccc2oc1=O	6	4	-3	-3	-3	4	.	.
O=[N+]([O-])c1cc(S(=O)(=O)N2CCCC2)ccc1N/N=C/c1cccnc1	-4	-34	3	-2	0	2	.	.
CSc1ccccc1OCc1cc(C(=O)N2CCNC(=O)C2)no1	5	-6	8	48*	-3	4	40*	-1	GFP quench dose=>68;GFP quench-2=>68
CCOC(=O)CCCCC(=O)c1[nH]c(=O)[nH]c1CSc1nc(C)cc(C)n1	4	0	-2	68*	4	2	71*	0	GFP quench dose=>68
O=C(Cc1ccc(NC2=NC3CS(=O)(=O)CC3S2)cc1)NCCc1ccccc1 (stereo not drawn)	0	0	0	6.5*	-4	2	-1	0
CCN1C(=O)c2cccc3c(S(=O)(=O)NCc4cccnc4)ccc1c23	1	.	-3	-3	-3	-2	.	.
CCOC(=O)C1=C(C)Nc2nnnn2C1c1ccc(OC)c(Br)c1 (stereo not drawn)	-8	-1	2	11*	-1	0	-1	-1
Cc1ccc(C2=NC(=O)/C(=C/c3cc(O)c(O)c(Br)c3)S2)cc1	55	18	-3	8.5*	.	-52	15*	41*
CCOCCCNC(=O)/C(C#N)=C/c1ccc(-c2ccc(S(=O)(=O)N3CCOCC3)cc2)o1	-3	-3	-1	-11	4	3	.	.
CN(C(=O)c1ccc(NC(=O)Cc2ccc(NC(=O)C3CCCN(C(=O)C4CCCCC4)C3)cc2)cc1)C1CC1 (stereo not drawn)	3	-21	0	6	.	-1	.	.
COc1ccc2c3c(cccc13)C(=O)CC2	-73	-38	-262	12*	.	-91	-3	-12
C[C@@H]1CN([C@@H](C)CO)C(=O)CCCn2nncc2CO[C@@H]1CN(C)S(=O)(=O)c1cccc(F)c1	-4	-5	-6	14*	.	0	-1	0
Cc1ccc(C2N(c3ccc(Cl)cc3)C(=O)N3CCCN23)cc1 (stereo not drawn)	0	4	-8	12*	1	2	13*	-1
CN1CCc2c(sc(/N=C/c3ccco3)c2C(N)=O)C1	6	38	-4	-6	0	2	.	.
O=C(Cc1ccc(NC(=O)C2CCN(C(=O)C3CCCCC3)CC2)cc1)Nc1ccc(C(=O)N2CCOCC2)cc1	3	0	5	39*	.	-1	44*	0	GFP quench dose=>68;GFP quench-2=>68
CCOC(=O)C1=C(COCCN)NC(C)=C(C(=O)OC)C1c1ccccc1Cl (stereo not drawn)	2	.	-2	-2	-2	.	.	.
Cc1ccc(C2NC(=O)CCC2[N+](=O)[O-])cc1 (stereo not drawn)	6	-9	-1	9	-2	2	.	.

Compound activity: PubChem BioAssay, several laboratories
